Laboratory results as given in ChEMBL document CHEMBL1275561, “In vitro activities of doripenem, a new broad-spectrum carbapenem, against recently collected clinical anaerobic isolates, with emphasis on the Bacteroides fragilis group” (2008).

Experiments:
Format in all cases: functional
[1] = system: Bacteroides nordii; assay: Antimicrobial activity against Bacteroides nordii assessed as resistant isolates by agar dilution method
Method in brief: (§1)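 CLSI agar dilution on enriched brucella agar (5% lysed defibrinated sheep blood, 1 μg/ml vitamin K1), plates made on test day. Log-phase inocula adjusted to 0.5 McFarland; about 10^5 CFU/spot by Steers replicator. Incubated anaerobically at 37°C for 48 h. MIC was the lowest concentration giving a marked change in growth versus the drug-free control plate. Resistance rates used CLSI anaerobe breakpoints. Controls were B. fragilis ATCC 25285 and B. thetaiotaomicron ATCC 29741.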

[2] = system: Finegoldia magna; assay: Antimicrobial activity against Finegoldia magna by agar dilution method
Method in brief: (§2)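 Gram-positive anaerobes were tested by CLSI agar dilution on brucella agar enriched with 5% lysed defibrinated sheep blood and 1 μg/ml vitamin K1. Inoculum was log-phase growth at 0.5 McFarland, about 10^5 CFU/spot by replicator. Incubation was anaerobic, 37°C, 48 h. MIC was the lowest concentration with a marked growth change versus the drug-free plate. Eubacterium lentum ATCC 43055 was the control, and tests were repeated if it fell outside the CLSI range.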

[3] = system: Bacteroides nordii; assay: Antimicrobial activity against Bacteroides nordii by agar dilution method
Method in brief: (§3)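 CLSI agar dilution on enriched brucella agar (5% lysed defibrinated sheep blood, 1 μg/ml vitamin K1), with drug plates made on the test day. Log-phase cells were adjusted to 0.5 McFarland, and about 10^5 CFU/spot was delivered by Steers replicator. Plates were incubated anaerobically at 37°C for 48 h. MIC was the lowest concentration giving a marked growth change versus the control plate. Controls were B. fragilis ATCC 25285 and B. thetaiotaomicron ATCC 29741.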

[4] = system: Bacteroides ovatus; assay: Antimicrobial activity against Bacteroides ovatus assessed as resistant isolates by agar dilution method; method in brief: as §1
[5] = system: Clostridioides difficile; assay: Antimicrobial activity against Clostridium difficile by agar dilution method
[6] = system: Phocaeicola vulgatus; assay: Antimicrobial activity against Bacteroides vulgatus assessed as resistant isolates by agar dilution method; method in brief: as §1
[7] = system: Parabacteroides merdae; assay: Antimicrobial activity against Bacteroides merdae by agar dilution method; method in brief: as §3
[8] = system: Bacteroides caccae; assay: Antimicrobial activity against Bacteroides caccae by agar dilution method; method in brief: as §3
[9] = system: [Clostridium] innocuum; assay: Antimicrobial activity against Clostridium innocuum assessed as resistant isolates by agar dilution method; settings: pooled result: one value given for 4 cell lines, strains, targets or settings
[10] = system: [Clostridium] innocuum; assay: Antimicrobial activity against Clostridium innocuum by agar dilution method
[11] = system: Bacteroides fragilis; assay: Antimicrobial activity against Bacteroides fragilis assessed as resistant isolates by agar dilution method; method in brief: as §1
[12] = system: Cutibacterium acnes; assay: Antimicrobial activity against Propionibacterium acnes assessed as resistant isolates by agar dilution method
Method in brief: (§4)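 Agar dilution following CLSI on brucella agar with 5% lysed defibrinated sheep blood and 1 μg/ml vitamin K1, plates made on test day. Log-phase cells at 0.5 McFarland, about 10^5 CFU/spot by Steers replicator, 48 h anaerobic at 37°C. MIC read as the lowest concentration causing a marked growth change versus control. Resistance counted by CLSI anaerobe breakpoints. Eubacterium lentum ATCC 43055 served as control.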

[13] = system: Parvimonas micra; assay: Antimicrobial activity against Micromonas micros by agar dilution method; method in brief: as §2
[14] = system: Finegoldia magna; assay: Antimicrobial activity against Finegoldia magna assessed as resistant isolates by agar dilution method; method in brief: as §4
[15] = system: Peptoniphilus asaccharolyticus; assay: Antimicrobial activity against Peptoniphilus asaccharolyticus by agar dilution method; method in brief: as §2
[16] = system: Bacteroides eggerthii; assay: Antimicrobial activity against Bacteroides eggerthii by agar dilution method; method in brief: as §3
[17] = system: Anaerococcus prevotii; assay: Antimicrobial activity against Anaerococcus prevotii by agar dilution method; method in brief: as §2
[18] = system: Clostridium subterminale; assay: Antimicrobial activity against Clostridium subterminale by agar dilution method
[19] = system: Peptoniphilus asaccharolyticus; assay: Antimicrobial activity against Peptoniphilus asaccharolyticus assessed as resistant isolates by agar dilution method; settings: pooled result: one value given for 4 cell lines, strains, targets or settings; method in brief: as §4
[20] = system: Bacteroides uniformis; assay: Antimicrobial activity against Bacteroides uniformis assessed as resistant isolates by agar dilution method; method in brief: as §1
[21] = system: Bacteroides thetaiotaomicron; assay: Antimicrobial activity against Bacteroides thetaiotaomicron by agar dilution method; method in brief: as §3
[22] = system: Bacteroides eggerthii; assay: Antimicrobial activity against Bacteroides eggerthii assessed as resistant isolates by agar dilution method; method in brief: as §1
[23] = system: Bacteroides fragilis; assay: Antimicrobial activity against Bacteroides fragilis by agar dilution method; method in brief: as §3
[24] = system: Parabacteroides distasonis; assay: Antimicrobial activity against Bacteroides distasonis assessed as resistant isolates by agar dilution method; method in brief: as §1
[25] = system: Bacteroides thetaiotaomicron; assay: Antimicrobial activity against Bacteroides thetaiotaomicron assessed as resistant isolates by agar dilution method; method in brief: as §1
[26] = system: Parabacteroides distasonis; assay: Antimicrobial activity against Bacteroides distasonis by agar dilution method; method in brief: as §3
[27] = system: Clostridium tertium; assay: Antimicrobial activity against Clostridium tertium by agar dilution method
[28] = system: Propionibacterium; assay: Antimicrobial activity against Propionibacterium sp. by agar dilution method
Method in brief: (§5)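 Log-phase isolates were adjusted to 0.5 McFarland, and about 10^5 CFU/spot was delivered by Steers replicator. Plates were incubated anaerobically at 37°C for 48 h. MIC was the lowest concentration giving a marked growth change versus the control plate. Eubacterium lentum ATCC 43055 was the QC strain, with repeats when out of range.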

[29] = system: Parabacteroides merdae; assay: Antimicrobial activity against Bacteroides merdae assessed as resistant isolates by agar dilution method; method in brief: as §1
[30] = system: Phocaeicola vulgatus; assay: Antimicrobial activity against Bacteroides vulgatus by agar dilution method; method in brief: as §3
[31] = system: Clostridium paraputrificum; assay: Antimicrobial activity against Clostridium paraputrificum by agar dilution method
[32] = system: Peptostreptococcus sp.; assay: Antimicrobial activity against Peptostreptococcus sp. by agar dilution method; method in brief: as §5
[33] = system: Propionibacterium; assay: Antimicrobial activity against Propionibacterium sp. assessed as resistant isolates by agar dilution method; method in brief: as §4
[34] = system: Bacteroides ovatus; assay: Antimicrobial activity against Bacteroides ovatus by agar dilution method; method in brief: as §3
[35] = system: Clostridium perfringens; assay: Antimicrobial activity against Clostridium perfringens by agar dilution method
[36] = system: Bacteroides caccae; assay: Antimicrobial activity against Bacteroides caccae assessed as resistant isolates by agar dilution method; method in brief: as §1
[37] = system: Cutibacterium acnes; assay: Antimicrobial activity against Propionibacterium acnes by agar dilution method; method in brief: as §5
[38] = system: Bacteroides uniformis; assay: Antimicrobial activity against Bacteroides uniformis by agar dilution method; method in brief: as §3

CCC[C@@H]1C[C@@H](C(=O)N[C@@H]([C@H]2O[C@H](SC)[C@H](O)[C@@H](O)[C@H]2O)[C@H](C)Cl)N(C)C1 [CLINDAMYCIN]
0.25 µg/mL: MIC50 [13] | MIC50 [15] | MIC50 [17] | MIC [28] | MIC50 [28] | MIC50 [32] | MIC50 [35] | MIC [37] | MIC50 [37]
13.3%: Activity [24]
42.9%: Activity [4]
3.8%: Activity [20]
22.2%: Activity [9]
29.3%: Activity [11]
5.6%: Activity [12]
34.6%: Activity [25]
7.7%: Activity [33]
32 µg/mL: MIC90 [2] | MIC90 [10] | MIC90 [13] | MIC90 [15] | MIC90 [17] | MIC90 [18] | MIC90 [27] | MIC90 [31] | MIC90 [32]
32.3%: Activity [6]
12.2%: Activity [19]
8 µg/mL: MIC90 [3] | MIC90 [7] | MIC90 [16]
20%: Activity [1] | Activity [14] | Activity [22] | Activity [29]
1 µg/mL: MIC50 [3] | MIC [5] | MIC50 [7] | MIC50 [8] | MIC50 [16] | MIC50 [26]
2 µg/mL: MIC50 [10] | MIC50 [18] | MIC50 [21] | MIC50 [27] | MIC90 [28] | MIC50 [31] | MIC50 [34] | MIC90 [35] | MIC50 [38]
128 µg/mL: MIC90 [8] | MIC90 [21] | MIC90 [23] | MIC90 [26] | MIC90 [30] | MIC90 [34] | MIC90 [38]
31.3%: Activity [36]
0.5 µg/mL: MIC50 [2] | MIC [23] | MIC50 [23] | MIC [30] | MIC50 [30] | MIC90 [37]

C[C@@H](O)[C@H]1C(=O)N2C(C(=O)O)=C(S[C@@H]3CN[C@H](CNS(N)(=O)=O)C3)[C@H](C)[C@H]12 [DORIPENEM]
2 µg/mL: MIC90 [8] | MIC90 [10] | MIC90 [18] | MIC90 [26] | MIC90 [27] | MIC90 [30] | MIC90 [31] | MIC90 [34]
0.06 µg/mL: MIC [13] | MIC50 [13] | MIC [15] | MIC50 [15] | MIC [17] | MIC50 [17] | MIC [28] | MIC50 [28] | MIC90 [28] | MIC [32] | MIC50 [32] | MIC [35] | MIC50 [35] | MIC [37] | MIC50 [37] | MIC90 [37]
1.5%: Activity [11]
0.5 µg/mL: MIC50 [3] | MIC50 [7] | MIC50 [8] | MIC90 [13] | MIC90 [15] | MIC50 [16] | MIC90 [17] | MIC50 [21] | MIC50 [23] | MIC50 [26] | MIC50 [30] | MIC90 [32] | MIC50 [34] | MIC50 [38]
0.125 µg/mL: MIC50 [2] | MIC90 [2] | MIC90 [35]
0%: Activity [1] | Activity [4] | Activity [6] | Activity [9] | Activity [12] | Activity [14] | Activity [19] | Activity [20] | Activity [22] | Activity [24] | Activity [25] | Activity [29] | Activity [33] | Activity [36]
1 µg/mL: MIC90 [3] | MIC [5] | MIC90 [7] | MIC50 [10] | MIC90 [16] | MIC50 [18] | MIC90 [21] | MIC90 [23] | MIC50 [27] | MIC50 [31] | MIC90 [38]
